The structures appear in SMILES notation. The whole screen tested about 360,000 compounds, of which about 740 (0.21%) were called active. Only a selection was taken, and actives are over-represented in it overall. Values without a mark were called inactive.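 Rule for the calls: active = mean lysis activity across replicates of at least 80%, whatever share of replicates individually reach that level; inactive = mean lysis activity below 80%.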

The nature of this assay: Cryptococcus neoformans cell lysis inducers, primary screen, AK release luminescence, single concentration (AID 651654). Particulars: C. neoformans lysis, adenylate kinase release luminescence, 4 h; at 15 µM; stronger effect = higher value; normalised: neutral wells 0, clomiphene wells 100. In short, it runs like this:
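Material – Cryptococcus neoformans yeast cells · Quantity – 5 × 10^6 yeast cells/mL · Buffer or medium – YPD medium · Compound – single dose · Timing – 4 h static compound exposure, 37 °C, read 1 h post-reagent · Signal – adenylate kinase release luminescence · Read-out basis – lysis from increased AK signal · Benchmarks – Clomiphene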
For `C/C=C/c1ccc2c(c1)O[C@@H](CN(C)C(=O)NC1CCCC1)[C@@H](C)CN([C@H](C)CO)S2(=O)=O`, the lysis activity was -13.9%.

For `CCC(=O)N(C)C[C@@H]1Oc2ncc(C#CCc3ccccc3)cc2C(=O)N([C@H](C)CO)C[C@H]1C`, the lysis activity is 1.55%. Then `O=C(C[C@@H]1C[C@@H]2c3cc(NS(=O)(=O)c4ccc(F)cc4)ccc3O[C@@H]2[C@@H](CO)O1)NCc1ccncc1`, with -3.62%; and `Cc1ccc(S(=O)(=O)N(C)C[C@H]2OCc3ccccc3-c3ccccc3C(=O)N([C@@H](C)CO)C[C@@H]2C)cc1`, with -0.134%; and `CCCNC(=O)Nc1ccc2c(c1)OC[C@H](C)N(Cc1ccccc1)C[C@H](C)[C@H](OC)CN(C)C2=O`, with -0.367%. For the molecule `CC(OC(=O)c1cc2ccccc2[nH]1)C(=O)N(C)c1ccccc1` (stereo not given), the lysis activity is -1.83%. The same measure for `CC(C)NC(=O)N(C)C[C@H]1Oc2c(NC(=O)c3ccncc3)cccc2C(=O)N([C@@H](C)CO)C[C@H]1C`: -2.5%. Then `CC(C)NC(=O)N[C@H]1CC[C@H](CC(=O)NC2Cc3ccccc3C2)O[C@H]1CO`, with -0.817%; and `C[C@H]1CN([C@@H](C)CO)C(=O)c2cc(NS(C)(=O)=O)ccc2O[C@H]1CN(C)C(=O)Nc1ccc(C(F)(F)F)cc1`, with 2.09%. As for `CN1c2ccc(C3=CCCCC3)cc2[C@H]2[C@H](CCN2S(=O)(=O)c2ccccc2)[C@@H]1CO`, the lysis activity was 0.27%. Then `CO[C@H]1CN(C)C(=O)c2cc(NC(=O)C3CC3)ccc2OC[C@@H](C)N(Cc2cc(F)ccc2F)C[C@H]1C`, with 0.743%; and `Cc1noc(C)c1S(=O)(=O)Nc1ccc2c(c1)C(=O)N([C@H](C)CO)C[C@@H](C)[C@@H](CN(C)Cc1ccccc1)OCCCC[C@@H](C)O2`, with 0.357%. Then `Cc1ccc(S(=O)(=O)N(C)C[C@@H]2Oc3ccc(NS(=O)(=O)c4c(C)noc4C)cc3CC(=O)N([C@H](C)CO)C[C@H]2C)cc1`, with 1.73%; and `C[C@@H]1CCCCO[C@H](CN(C)S(C)(=O)=O)[C@@H](C)CN([C@H](C)CO)C(=O)c2cc(NC(=O)Nc3ccc4c(c3)OCO4)ccc2O1`, with 50.4%; and `C/C=C/c1ccc([C@H]2[C@@H](CNC(=O)NC(C)C)N(C(=O)C3CCC3)[C@H]2CO)cc1`, with -1.4%. The same measure for `CO[C@H]1CN(C)C(=O)c2cc(NC(=O)Nc3cccc(F)c3)ccc2OC[C@@H](C)N(C)C[C@H]1C`: 18.3%. In the case of `C[C@@H]1CN([C@@H](C)CO)C(=O)c2cc(NC(=O)C3CCCCC3)ccc2O[C@@H]1CN(C)Cc1ccc(C(=O)O)cc1`, the lysis activity was -4.67%. `Cc1cc(C(=O)Nc2ccc3c(c2)C(=O)N(C)[C@@H]2CC[C@@H](CC(=O)NC4CCCC4)O[C@@H]2CO3)no1`: the lysis activity is 1.38%. The same measure for `COc1ccccc1C#Cc1ccc2c(c1)O[C@H](CN(C)Cc1cccnc1)[C@@H](C)CN([C@H](C)CO)S2(=O)=O`: 3.3%. Then `O=C(C[C@H]1CC[C@H]2[C@@H](COC[C@H](O)CN2C(=O)Nc2ccc(Cl)cc2)O1)NCC1CC1`, with -8.94%; and `Cc1noc(C)c1NC(=O)Nc1ccc2c(c1)CC(=O)N([C@@H](C)CO)C[C@H](C)[C@@H](CN(C)CC1CCCCC1)O2`, with 4.38%. The same measure for `Cc1ccc(S(=O)(=O)Nc2ccc3c(c2)C(=O)N([C@H](C)CO)C[C@@H](C)[C@@H](CN(C)S(C)(=O)=O)OCCCC[C@@H](C)O3)cc1`: -3.44%; for `Cc1ccc(S(=O)(=O)Nc2ccc3c(c2)C(=O)N([C@@H](C)CO)C[C@@H](C)[C@@H](CN(C)Cc2ccc(C(F)(F)F)cc2)OCCCC[C@@H](C)O3)cc1`: 54.9%.

In the case of `C[C@@H]1CN([C@H](C)CO)C(=O)c2cc(NC(=O)CCCN(C)C)ccc2O[C@H]1CN(C)Cc1ccc(C(=O)O)cc1`, the lysis activity is -1.44%. Then `Cc1ccc(OCCCC(=O)NC(C)c2ccccc2)c(C)c1` (stereo not given), with 3.6%; and `C[C@H](CO)N1C[C@H](C)[C@@H](CN(C)S(=O)(=O)c2ccc(Cl)cc2)Oc2ccc(NS(C)(=O)=O)cc2CC1=O`, with -5.34%; and `CCC(=O)N1C[C@@H](C)[C@H](OC)CN(C)C(=O)c2ccc(NC(=O)c3ccc(F)cc3)cc2OC[C@@H]1C`, with -5.87%. Then `COCC(=O)Nc1ccc2c(c1)C(=O)N(C)[C@@H]1CC[C@@H](CC(=O)NCc3cccc(F)c3)O[C@@H]1CO2`, with 1.56%; and `CCCN(C)C[C@@H]1OCCCC[C@H](C)Oc2ccc(NS(=O)(=O)c3ccc(C)cc3)cc2C(=O)N([C@H](C)CO)C[C@@H]1C`, with 98.4% (active).

With `CCN(C[C@H]1[C@H](c2ccccc2)[C@H](CO)N1C(=O)C1CC1)C(=O)NC1CCCC1`, the lysis activity is 3.3%.

For the molecule `CO[C@@H]1CN(C)C(=O)c2ccc(NC(=O)C3CCC3)cc2OC[C@H](C)NC[C@H]1C`, the lysis activity was 1.85%.

On to `C[C@@H]1CN([C@@H](C)CO)C(=O)Cc2cc(NC(=O)NC3CCCCC3)ccc2O[C@H]1CN(C)C(=O)Nc1ccc(C(F)(F)F)cc1`, for which the lysis activity was 51.4%. For `CO[C@@H]1CN(C)C(=O)c2cc(NC(=O)C3CC3)ccc2OC[C@@H](C)N(C(=O)c2ccccc2F)C[C@@H]1C`, the lysis activity was 44%. Then `O=C(N[C@H]1CC[C@@H](CCNS(=O)(=O)c2ccccc2)O[C@H]1CO)c1cccnc1`, with -5.13%. In the case of `COc1ccc(NC(=O)Nc2ccc3c(c2)C(=O)N([C@H](C)CO)C[C@@H](C)[C@H](CN(C)C(=O)Nc2ccc(C(F)(F)F)cc2)OCCCC[C@@H](C)O3)cc1`, the lysis activity was 1.63%. The same measure for `C[C@@H](NC(=O)C[C@@H]1CC[C@H](NC(=O)Cc2ccccn2)[C@H](CO)O1)c1ccccc1`: -0.901%; for `C[C@@H]1CN([C@H](C)CO)C(=O)c2cc(NS(=O)(=O)c3cn(C)cn3)ccc2O[C@@H](C)CCCCO[C@H]1CN(C)C`: 109% (active). The same measure for `C[C@@H]1CN([C@@H](C)CO)C(=O)Cc2cc(NC(=O)Nc3ccc4c(c3)OCO4)ccc2O[C@@H]1CN(C)CC1CCCCC1`: 5.47%; for `O=C(Nc1ccc(F)cc1)N1C[C@@H]2[C@H](c3ccccc31)[C@H](CO)N2Cc1ccccc1`: -1.33%; for `C[C@H](CO)N1C[C@H](C)[C@@H](CN(C)C)Oc2cc(C#Cc3ccccc3)ccc2S1(=O)=O`: 0.917%. As for `C[C@H]1CN([C@@H](C)CO)C(=O)c2cc(NS(=O)(=O)c3cn(C)cn3)ccc2O[C@H]1CN(C)CC1CCCCC1`, the lysis activity was -5.59%.

As for `C[C@H]1CN([C@@H](C)CO)C(=O)Cc2cc(NC(=O)Nc3cccc4ccccc34)ccc2O[C@@H]1CN(C)C`, the lysis activity is 5.63%. As for `COc1ccc(C2=Nc3ccccc3NC(=O)C2N(C(=O)c2cc3ccccc3[nH]2)c2ccccc2)cc1` (stereo not given), the lysis activity is 101% (active). In the case of `C[C@@H]1CN([C@H](C)CO)C(=O)c2cc(C#CC3CCCC3)cnc2O[C@H]1CN(C)S(C)(=O)=O`, the lysis activity is -1.11%. Then `COc1cccc(S(=O)(=O)N2C[C@@H](O)COC[C@H]3O[C@@H](CC(=O)N4CCOCC4)CC[C@@H]32)c1`, with 2.85%; and `CCCC#Cc1cnc2c(c1)C(=O)N([C@H](C)CO)C[C@H](C)[C@H](CN(C)C(=O)c1cnccn1)O2`, with -1.04%. Then `CCCNC(=O)N1C[C@H](C)[C@@H](OC)CN(C)C(=O)c2ccc(NS(C)(=O)=O)cc2OC[C@@H]1C`, with 0.827%. Then `COc1ccc(S(=O)(=O)Nc2ccc3c(c2)C(=O)N([C@@H](C)CO)C[C@H](C)[C@@H](CN(C)C(=O)Nc2ccc4c(c2)OCO4)OCCCC[C@@H](C)O3)cc1`, with 49.4%; and `CO[C@@H]1CN(C)C(=O)c2cc(NC(C)=O)ccc2OC[C@H](C)N(CC2CCCCC2)C[C@@H]1C`, with -3.61%; and `COCC#Cc1cnc2c(c1)C(=O)N([C@@H](C)CO)C[C@H](C)[C@@H](CN(C)Cc1ccccc1)O2`, with -2.83%.

The record behind these values is PubChem BioAssay AID651654 (Broad Institute, 2012).
